Target: Tissue factor (Homo sapiens, UniProt P13726)
Assay: Inhibition of tissue factor procoagulant activity in LPS-stimulated human THP1 cells preincubated for 1 hr before LPS addition measured after 5 hrs
Format: cell-based, THP-1
Method in brief: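 THP-1 cells grown in RPMI-1640 with 10% heat-inactivated FCS, 37 °C, 5% CO2. Cells at 1 × 10⁶/mL pretreated 1 h with compound or 0.1% DMSO vehicle, then given 500 ng/mL LPS for 5 h. Cells were pelleted, resuspended, frozen/thawed three times, and the lysate incubated with prothrombin complex plus CaCl₂ (pH 7.3) 15 min at 37 °C. Factor Xa chromogenic substrate (0.5 mM) with EDTA was added and A405 read.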

Sequence of Tissue factor (P13726 whole entry): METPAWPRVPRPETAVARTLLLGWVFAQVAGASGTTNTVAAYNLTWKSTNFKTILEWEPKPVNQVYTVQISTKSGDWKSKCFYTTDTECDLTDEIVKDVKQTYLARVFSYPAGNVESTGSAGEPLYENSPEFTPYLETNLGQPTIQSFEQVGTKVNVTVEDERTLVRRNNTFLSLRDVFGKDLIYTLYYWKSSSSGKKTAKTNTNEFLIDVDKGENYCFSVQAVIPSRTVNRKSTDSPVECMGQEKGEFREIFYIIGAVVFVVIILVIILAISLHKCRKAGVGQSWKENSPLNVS

IC50: 105 nM
Compound: COc1cc2c(cc1O)[C@@H]1Cc3ccc(O)c(OC)c3CN1CC2 [STEPHOLIDINE]
